T cruzi growth-1 = T. cruzi proliferation inhibition; T. cruzi beta-gal in NIH3T3, GalScreen luminescence, 90 h; inhibition, % at 8.34 µM; hit rate 5.9% among 77,000; AID 624255;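 active = mean inhibition above about 93%, with at least 55% of replicates each passing it, limit read from the data, passing the limit was not always enough; inconclusive = only one of those two conditions holds; inactive = neither condition holds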
Pf Dd2 inh = blocks growth of Plasmodium falciparum Dd2 parasites. P. falciparum Dd2 growth, SYBR Green, 72 h; active compounds read low. activity change, % at 10 µM. hit rate 2.3% among 94,000. AID 1159554; in the data active = activity change below about -80%; inconclusive = no clear call, values can overlap the other calls
IDH1 mut inh = blocks human IDH1 R132H reductase activity; O75874; diaphorase/resazurin fluorescence, 60 min; inhibition, % at 10 µM; hit rate 0.18% among 70,000; in the data active = inhibition above about 34%; inconclusive = no clear call, values can overlap the other calls; inactive = below about 11%
GASC1 inh = KDM4C (human) demethylase inhibition | Q9H3R0 | GST-KDM4C 2-372, H3K9me3 peptide, LANCE TR-FRET | inhibition, % at 12.5 µM | hit rate 0.15% among 96,000;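 active = mean replicate inhibition above about 25%, with at least 55% of replicates also reaching it, limit read from the data, passing the limit was not always enough; inconclusive = only one of those two conditions met; inactive = neither condition met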
Target sequence (Q9H3R0 2-372 limits assumed): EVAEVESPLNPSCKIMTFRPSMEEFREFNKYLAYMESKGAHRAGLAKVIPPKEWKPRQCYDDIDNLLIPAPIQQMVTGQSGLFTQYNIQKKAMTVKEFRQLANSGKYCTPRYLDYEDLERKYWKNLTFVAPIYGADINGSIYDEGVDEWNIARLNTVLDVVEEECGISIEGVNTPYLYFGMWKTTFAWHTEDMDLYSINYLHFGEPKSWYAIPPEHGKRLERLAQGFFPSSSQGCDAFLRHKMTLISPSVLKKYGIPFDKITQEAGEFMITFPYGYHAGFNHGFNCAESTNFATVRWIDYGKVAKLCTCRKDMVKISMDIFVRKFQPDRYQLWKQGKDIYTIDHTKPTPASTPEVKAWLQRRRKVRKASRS
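Compound: one test concentration per compound; Material: GST-GASC-1 enzyme fragment 2-372; Amount: GASC-1 enzyme at 10 nM final in reaction; Also added: H3K9me3 peptide substrate, Fe(II), 2-oxoglutarate; Technique: LANCE TR-FRET; Times: 30 min demethylation and 1 h detection at room temperature.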
T cruzi growth-2 = blocks T. cruzi growth in NIH3T3 host cells. inhibition, % at 8.35 µM. shares compounds with T cruzi growth-1. T. cruzi beta-gal in NIH3T3, GalScreen luminescence, 90 h. hit rate 72% among 5,600. AID 651739;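 active = mean replicate inhibition above about 95% and at least 55% of replicates individually reaching it, limit read from the data; inconclusive = only one of the two criteria is met; inactive = neither criterion is met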
T cruzi growth-3 = blocks T. cruzi growth in NIH3T3 host cells | shares compounds with T cruzi growth-1 | T. cruzi beta-gal in NIH3T3, GalScreen luminescence, 90 h | inhibition, % at 2.09 µM | hit rate 21% among 5,600;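 active = mean inhibition above about 95%, with at least 55% of replicates also reaching it, limit read from the data; inconclusive = meets just one of the two conditions; inactive = meets neither condition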
3T3 cytotox = NIH/3T3 (mouse) viability loss; shares compounds with T cruzi growth-1; NIH/3T3 viability, CellTiter-Glo ATP luminescence, 90 h; cytotoxicity (signal decrease), % at 8.35 µM; hit rate 14% among 5,600; AID 651742;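 active = mean signal decrease across replicates above about 35% based on untreated-well scatter, with enough replicates individually passing, limit read from the data; inconclusive = no rule stated though some were filed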
3T3 cytotox 2 = kills mouse NIH/3T3 fibroblasts. hit rate 56% among 5,600. NIH/3T3 viability, CellTiter-Glo ATP luminescence, 90 h. inhibition, % at 24.9 µM. shares compounds with T cruzi growth-1. AID 651744;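 active = mean loss of cell viability signal at or above a set limit, and enough replicates individually reaching it; inconclusive = meets only the mean limit or only the replicate share; inactive = meets neither condition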
Hits are given with their value; 0 = inactive; ? = inconclusive; - = not tested or not shown. An excerpt weighted towards active compounds, which were near 5.8% of everything screened.

SMILES	T cruzi growth-1	Pf Dd2 inh	IDH1 mut inh	GASC1 inh	T cruzi growth-2	T cruzi growth-3	3T3 cytotox	3T3 cytotox 2
C[C@H]1CN([C@@H](C)CO)S(=O)(=O)c2ccc(-c3ccc(F)cc3)cc2O[C@@H]1CN(C)C(=O)Nc1ccc(F)cc1	119	0	-	0	103	0	0	58
O=C(Nc1ccc(Cl)cc1)N[C@H]1CC[C@@H](CCn2cc(-c3ccccc3F)nn2)O[C@H]1CO	154	0	0	0	0	0	0	41
Cc1cccc(-c2ccc([C@H]3[C@H](CO)N4CCCCN(Cc5cncnc5)C[C@@H]34)cc2)c1	103.0	0	-	0	99.7	0	0	0
COc1cccc(-c2ccc([C@H]3[C@@H](CO)N(C(=O)c4ccccn4)[C@H]3C#N)cc2)c1	?	0	-	0	98.4	116.9	0	99.1
CCN(C[C@H]1[C@H](c2ccc(-c3ccccc3)cc2)[C@H](CO)N1C(C)=O)C(C)=O	106	0	-	0	0	0	0	0
COc1cccc(-c2ccc([C@@H]3[C@@H](CO)N4CCCCN(C(=O)c5ccc6c(c5)OCO6)C[C@@H]34)cc2)c1	?	0	-	0	104	0	0	56
CC=Cc1ccc2n(c1=O)C[C@H]1[C@H](CO)[C@@H](C(=O)N3CCc4ccccc4C3)N(C(=O)C3CCC3)[C@@H]21 (mixture of isomers)	0	0	-	0	-	-	-	-
CCCN(C)C[C@@H]1OCCCC[C@H](C)Oc2ccc(NC(=O)CCCN(C)C)cc2C(=O)N([C@@H](C)CO)C[C@@H]1C	?	0	0	0	0	0	0	0
COCC(=O)N1C[C@H](C)[C@@H](OC)CN(C)C(=O)c2ccc(NC(=O)c3cnccn3)cc2OC[C@@H]1C	-	0	-	0	-	-	-	-
CCCNC(=O)N1CCC2(CC1)CN(Cc1cccc(OC)c1)[C@H](CO)c1[nH]c3cc(OC)ccc3c12	-	0	-	0	-	-	-	-
OC[C@@H]1[C@H](c2ccc(-c3ccccc3F)cc2)[C@@H]2CN(Cc3ccncc3)CCCCN12	?	0	-	0	107	0	0	90
C[C@H](CO)N1C[C@H](C)[C@H](CN(C)Cc2ccncc2)Oc2ncc(-c3ccccc3)cc2C1=O	0	0	0	0	-	-	-	-
Cc1ccc(S(=O)(=O)N(C)C[C@@H]2OCCCC[C@H](C)Oc3ccc(NC(=O)NC4CCCCC4)cc3C(=O)N([C@H](C)CO)C[C@@H]2C)cc1	99	0	-	0	107	0	0	0
COc1ccc(S(=O)(=O)Nc2ccc3c(c2)C(=O)N([C@H](C)CO)C[C@@H](C)[C@@H](CN(C)S(=O)(=O)c2ccc(Cl)cc2)OCCCC[C@H](C)O3)cc1	99	0	0	0	102	?	0	0
CO[C@@H]1CN(C)C(=O)c2cc(NS(=O)(=O)CC(F)(F)F)ccc2OC[C@@H](C)N(CC2CCCCC2)C[C@H]1C	0	0	0	0	-	-	-	-
COc1cccc(S(=O)(=O)N2CCCCN3[C@H](CO)[C@@H](c4ccc(-c5ccccc5)cc4)[C@@H]3C2)c1	0	0	-	0	-	-	-	-
Cc1ccc(S(=O)(=O)N(C)C[C@@H]2OCCCC[C@H](C)Oc3ccc(NS(=O)(=O)c4ccc(Cl)cc4)cc3C(=O)N([C@@H](C)CO)C[C@H]2C)cc1	106.3	0	0	0	102.5	0	0	0
CN1C(=O)c2cc(NC(=O)Cc3cccs3)ccc2OC[C@@H]2O[C@H](CC(=O)N[C@H]3CCN(Cc4ccccc4)C3)CC[C@@H]21	0	-	-	0	-	-	-	-
CC(C)CC#Cc1ccc2c(c1)O[C@@H](CN(C)C(=O)Cc1cccnc1)[C@@H](C)CN([C@@H](C)CO)S2(=O)=O	-	0	0	0	-	-	-	-
O=C(C1CCCC1)N1C[C@H]2[C@@H](c3ccccc31)[C@H](CO)N2C(=O)c1ccccc1F	100	0	-	0	0	0	0	?
CC(=O)N(C)C[C@@H]1[C@@H](c2ccc(C3=CCCC3)cc2)[C@@H](CO)N1CC1CC1	0	0	-	0	-	-	-	-
C[C@H]1CN([C@@H](C)CO)S(=O)(=O)c2ccc(/C=C/c3ccccc3)cc2O[C@H]1CN(C)C(=O)Nc1cc(F)ccc1F	-	0	0	0	-	-	-	-
C/C=C/c1ccc2c(c1)O[C@@H](CN(C)C(=O)Cc1ccncc1)[C@@H](C)CN([C@H](C)CO)S2(=O)=O	0	0	0	0	-	-	-	-
COc1cccc(NC(=O)N(C)C[C@@H]2Oc3cc(C#Cc4ccccc4)ccc3S(=O)(=O)N([C@H](C)CO)C[C@H]2C)c1	?	?	0	-	99	0	52	39
CC(C)C#Cc1ccc2c(c1)O[C@@H](CN(C)Cc1ccccc1)[C@@H](C)CN([C@H](C)CO)S2(=O)=O	111	0	0	0	107	0	0	104
SMILES	T cruzi growth-1	Pf Dd2 inh	IDH1 mut inh	GASC1 inh	T cruzi growth-2	T cruzi growth-3	3T3 cytotox	3T3 cytotox 2
C[C@H](CO)N1C[C@H](C)[C@H](CN(C)Cc2ccc(C(F)(F)F)cc2)OCc2cn(nn2)CCCC1=O	?	0	0	0	0	0	0	0
C[C@H]1CN([C@@H](C)CO)C(=O)Cc2cc(NC(=O)Nc3ccc(F)cc3)ccc2O[C@H]1CN(C)S(=O)(=O)c1cn(C)cn1	0	0	0	0	-	-	-	-
COc1ccc(NC(=O)Nc2ccc3c(c2)C(=O)N([C@H](C)CO)C[C@@H](C)[C@H](CN(C)S(=O)(=O)c2ccc(Cl)cc2)OCCCC[C@@H](C)O3)cc1	115	0	0	0	105	101	0	0
C[C@H](CO)N1C[C@H](C)[C@H](CN(C)Cc2ccc(Oc3ccccc3)cc2)Oc2ccc(NC(=O)Cc3ccccc3)cc2C1=O	?	0	0	0	0	0	0	102
COc1ccc2c3c([nH]c2c1)[C@H](CO)N(C)CC31CN(C(=O)C2CC2)C1	-	0	-	0	-	-	-	-
COc1ccccc1NC(=O)N(C)C[C@@H]1OCc2cnnn2CCCC(=O)N([C@H](C)CO)C[C@@H]1C	0	0	0	-	-	-	-	-
C[C@@H]1CCCCO[C@H](CN(C)Cc2ccc(C(F)(F)F)cc2)[C@@H](C)CN([C@H](C)CO)C(=O)c2cc(NS(=O)(=O)c3ccccc3)ccc2O1	?	0	0	0	97	0	0	50
Cc1ccc(S(=O)(=O)N(C)C[C@H]2OCCCC[C@H](C)Oc3ccc(NS(=O)(=O)c4ccc(Cl)cc4)cc3C(=O)N([C@@H](C)CO)C[C@H]2C)cc1	?	0	0	0	103.9	107.6	0	0
